Test results reported in ChEMBL document CHEMBL3808340, “Development of Novel 1,2,3,4-Tetrahydroquinoline Scaffolds as Potent NF-κB Inhibitors and Cytotoxic Agents” (ACS Med Chem Lett, 2016).

How the values were obtained:
[1] = Cytotoxicity against human PC3 cells after 72 hrs by sulforhodamine B assay; assay type: functional; settings: PC-3, 72 h
Summary of the method: (§1)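 Sulforhodamine B staining following the NCI (USA) protocol was used to estimate cell number indirectly in six human cancer lines. GI50 is the concentration giving a 50% decrease in net cell growth, reported as the mean of three experiments.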

Homo sapiens [2] = organism: Homo sapiens; test: Potency index, ratio of KL-1156 IC50 to compound IC50 for LPS-induced NFkappaB (unknown origin) transcriptional activity expressed in mouse RAW264.7 cells; assay type: cell-based
[3] = Cytotoxicity against human HCT15 cells after 72 hrs by sulforhodamine B assay; assay type: functional; settings: HCT-15, 72 h; summary of the method: as §1
MDA-MB-231 = test: Cytotoxicity against human MDA-MB-231 cells after 72 hrs by sulforhodamine B assay; assay type: functional; settings: MDA-MB-231, 72 h; summary of the method: as §1
[4] = Cytotoxicity against human NUGC3 cells after 72 hrs by sulforhodamine B assay; assay type: functional; settings: NUGC-3, 72 h; summary of the method: as §1
Homo sapiens [5] = organism: Homo sapiens; test: Potency index, ratio of PDTC IC50 to compound IC50 for LPS-induced NFkappaB (unknown origin) transcriptional activity expressed in mouse RAW264.7 cells; assay type: cell-based
[6] = Inhibition of LPS-induced NFkappaB (unknown origin) transcriptional activity expressed in mouse RAW264.7 cells incubated for 16 hrs by SEAP based reporter gene assay; assay type: cell-based; settings: RAW264.7, 16 h
NCI-H23 = test: Cytotoxicity against human NCI-H23 cells after 72 hrs by sulforhodamine B assay; assay type: functional; settings: NCI-H23, 72 h; summary of the method: as §1
ACHN = test: Cytotoxicity against human ACHN cells after 72 hrs by sulforhodamine B assay; assay type: functional; summary of the method: as §1
RAW264.7 = test: Inhibition of LPS-induced NFkappaB (unknown origin) transcriptional activity expressed in mouse RAW264.7 cells at 100 uM incubated for 16 hrs by SEAP based reporter gene assay relative to control; assay type: cell-based

Row | SMILES | GI50 [1] [µM] | Ratio IC50 (Homo sapiens [2]) | GI50 [3] [µM] | GI50 (MDA-MB-231) [µM] | GI50 [4] [µM] | Ratio IC50 (Homo sapiens [5]) | IC50 [6] [µM] | GI50 (NCI-H23) [µM] | GI50 (ACHN) [µM] | inhibition (RAW264.7) [%]
1 | O=C(Nc1ccccc1O)C1CCc2ccccc2N1C(=O)c1ccccc1 (configuration not stated) | 5.69 | 37 | 3.83 | 4.21 | 3.78 | 26 | 1.4 | 3.49 | 4.26 | > 100
2 | O=C(Nc1ccc(O)cc1)C1CCc2ccccc2N1 (configuration not stated) | > 100 | – | > 100 | > 100 | > 100 | – | 65 | > 100 | > 100 | 64
3 | O=C(Nc1ccccc1C(F)(F)F)C1CCc2ccccc2N1 (configuration not stated) | 53.3 | – | 40.4 | 45.5 | 39.3 | – | 26 | 56.8 | 57.6 | > 100
4 | O=C(Nc1ccccc1O)C1CCc2ccccc2N1C(=O)c1cccc(Cl)c1 (configuration not stated) | 23.3 | – | 23.1 | 10.6 | 11 | – | 78 | 11.6 | 17.2 | 58
5 | O=C(Nc1cc(C(F)(F)F)cc(C(F)(F)F)c1)C1CCc2ccccc2N1C(=O)c1cccc(Cl)c1 (configuration not stated) | 1.05 | – | 0.625 | 1.19 | 0.56 | – | 27 | 0.42 | 0.813 | 68
6 | O=C(Nc1ccc(C(F)(F)F)cc1)C1CCc2ccccc2N1 (configuration not stated) | 20.3 | – | 17.6 | 24.2 | 18.6 | – | 68 | 25.8 | 25 | 79
7 | O=C(Nc1ccccc1O)C1CCc2ccccc2N1C(=O)c1ccccc1Cl (configuration not stated) | 60 | – | 44.9 | 47.4 | 36.8 | – | 20 | 46.9 | 44.2 | 78
8 | O=C(Nc1ccccc1C(F)(F)F)C1CCc2ccccc2N1C(=O)c1cccc(Cl)c1 (configuration not stated) | 0.729 | 75 | 0.797 | 0.288 | 0.754 | 53 | 0.7 | 0.292 | 0.526 | 90
9 | O=C(Nc1ccccc1C(F)(F)F)C1CCc2ccccc2N1C(=O)c1ccc(Cl)cc1 (configuration not stated) | 0.786 | 19 | 0.839 | 0.533 | 0.551 | 13 | 2.7 | 0.307 | 0.824 | 92
10 | CCCC(=O)N1c2ccccc2CCC1C(=O)Nc1cc(C(F)(F)F)cc(C(F)(F)F)c1 (configuration not stated) | 18.6 | – | 21.9 | 15.2 | 14.4 | – | 20 | 15 | 13.9 | 88
11 | O=C(Nc1cc(C(F)(F)F)cc(C(F)(F)F)c1)C1CCc2ccccc2N1 (configuration not stated) | 8.12 | – | 8.7 | 8.27 | 8.76 | – | 26 | 8.41 | 8.19 | > 100
12 | CCCC(=O)N1c2ccccc2CCC1C(=O)Nc1ccccc1C(F)(F)F (configuration not stated) | > 70 | – | > 70 | > 70 | > 70 | – | 95 | > 70 | > 70 | 51
13 | CCCCCCCCC(=O)N1c2ccccc2CCC1C(=O)Nc1cc(C(F)(F)F)cc(C(F)(F)F)c1 (configuration not stated) | 7.43 | – | 4.97 | 7.53 | 2.23 | – | 51 | 3.23 | 4.52 | 58
14 | O=C(Nc1cc(C(F)(F)F)cc(C(F)(F)F)c1)C1CCc2ccccc2N1C(=O)c1ccccc1Cl (configuration not stated) | 8.04 | – | 4.05 | 5.25 | 1.93 | – | 23 | 2.08 | 4.7 | 90
15 | O=C(Nc1ccccc1)C1CCc2ccccc2N1 (configuration not stated) | 110 | – | 109 | 108 | 59 | – | 60 | 97.1 | 72.9 | 85
16 | CCC(=O)N1c2ccccc2CCC1C(=O)Nc1cc(C(F)(F)F)cc(C(F)(F)F)c1 (configuration not stated) | 8.54 | – | 7.62 | 7.28 | 7.22 | – | 20 | 7.82 | 7.72 | 91
17 | O=C(Nc1ccccc1O)C1CCc2ccccc2N1C(=O)c1ccc(Cl)cc1 (configuration not stated) | 25.1 | – | 20.2 | 19.6 | 13.4 | – | 20 | 19.2 | 19.6 | 82
18 | CCCCCCCCC(=O)N1c2ccccc2CCC1C(=O)Nc1ccccc1C(F)(F)F (configuration not stated) | 4.32 | – | 7.7 | 3.35 | 6.18 | – | 27 | 4.22 | 8.33 | 63
19 | O=C(Nc1cc(C(F)(F)F)cc(C(F)(F)F)c1)C1CCc2ccccc2N1C(=O)c1ccc(Cl)cc1 (configuration not stated) | 4.23 | – | 2.22 | 2 | 1.66 | – | 20 | 0.889 | 2.57 | 92
20 | O=C(Nc1cc(C(F)(F)F)cc(C(F)(F)F)c1)C1CCc2ccccc2N1C(=O)c1ccccc1 (configuration not stated) | 3.5 | – | 3.54 | 2.43 | 1.68 | – | 29 | 2.13 | 2.92 | 66
21 | COc1ccc(NC(=O)C2CCc3ccccc3N2)cc1 (configuration not stated) | 56.9 | – | 50.2 | 51.4 | 51.9 | – | 34 | 55.7 | 38 | > 100
22 | O=C(Nc1ccccc1O)C1CCc2ccccc2N1 (configuration not stated) | 4.31 | – | 5.61 | 5.26 | 2.68 | – | 83 | 2.23 | 3.99 | 57
23 | O=C(Nc1ccccc1C(F)(F)F)C1CCc2ccccc2N1C(=O)c1ccccc1Cl (configuration not stated) | 5.14 | 58 | 4.22 | 2.53 | 2.73 | 41 | 0.9 | 2.15 | 3.9 | 82
